Measurements from different studies.
Each line is one published result; the experiments were not run side by side.
BRAF V600E: Serine/threonine-protein kinase B-raf (BRAF, Homo sapiens, UniProt P15056, V600E)
BRAF: Serine/threonine-protein kinase B-raf (BRAF, Homo sapiens, UniProt P15056)

| Compound | target | test | conditions | measurement | value |
| --- | --- | --- | --- | --- | --- |
| O=C1NC(c2ccccn2)Sc2ccccc21 (centres unmarked) | BRAF V600E | cell-free assay, competition with immobilised ligand | 1 µM | remaining binding | 94% |
| Cc1ccc(C(CS(=O)(=O)c2ccccc2)=NNC2=NC(=O)C(=NNc3ccc(Cl)cc3)S2)cc1 | BRAF V600E | enzyme activity, inhibitor, ATP luminescence | 10 µM | inhibition | 83% |
| Cc1cc(NC(=O)c2cccc3cc(-c4cccc5[nH]nc(N)c45)ccc23)ccc1F | BRAF V600E | enzyme activity, inhibitor | 0.1 µM | activity vs control | 100% |
| Cc1ccc(C(CS(=O)(=O)c2ccccc2)=NNc2nc(-c3ccc(OCCCCOc4ccc(-c5csc(NN=C(CS(=O)(=O)c6ccccc6)c6ccc(C)cc6)n5)cc4)cc3)cs2)cc1 | BRAF V600E | enzyme activity, inhibitor, ATP luminescence | 10 nM | inhibition | 32% |
| C[C@H](c1ccc(F)cc1)N(Cc1cccc(C(=O)O)c1)C(=O)c1cnc2ccccc2c1 | BRAF V600E | cell-free assay, competition with immobilised ligand | 1 µM | remaining binding | 100% |
| COc1cc2nccc(Oc3ccc(NC(=O)Nc4ccc(F)cc4F)c(F)c3)c2cc1OC | BRAF | thermal stability, DSF | 10 µM | ΔTm | > 10 °C |
| Cn1nc(C(=O)NCc2ccc(C(=O)O)cc2)cc1-c1ccc2[nH]ccc2c1 | BRAF | cell-free assay, competition with immobilised ligand | 0.1 µM | remaining binding | 74% |
| Cc1ccc(C(CS(=O)(=O)c2ccccc2)=NNc2nc(C)c(N=Nc3ccccc3)s2)cc1 | BRAF V600E | enzyme activity, inhibitor, ATP luminescence | 1 µM | inhibition | 63% |
| O=C(Nc1cnn(-c2csc(C(=O)NC3COC3)c2)c1)Nc1ccccc1Cl | BRAF | enzyme activity, inhibitor | 5 µM | remaining activity | 93.3% |
| COc1ccc2cc(OCC3(C(=O)O)CN(C(=O)c4ccc(F)cc4)C3)ccc2c1 | BRAF | cell-free assay, competition with immobilised ligand | 1 µM | remaining binding | 93% |
| CC(C)(C)c1nc(-c2cccc(NS(=O)(=O)c3c(F)cccc3F)c2F)c(-c2ccnc(N)n2)s1 | BRAF | enzyme activity, inhibitor, radiometric | 1 µM | activity vs control | 5% |
| Nc1ncnc2occ(-c3ccc(NC(=O)Nc4cc(C(F)(F)F)ccc4F)cc3)c12 | BRAF | cell-free assay | 20 µM | remaining signal | 0.8% |
| Cc1ccc(C(=O)NCc2ccsc2)cc1C#Cc1cn(C(C)C)c2ncnc(N)c12 | BRAF V600E | enzyme activity, inhibitor | 1 µM | activity vs control | 9% |
| CCOCCn1cc(C(=O)Nc2ccc(-n3nc(-c4cccnc4)cc3C(F)(F)F)cn2)ccc1=O | BRAF V600E | cell-free assay, competition with immobilised ligand | 1 µM | remaining binding | 97% |
| NC(=S)NN=C(CS(=O)(=O)c1ccccc1)c1ccc(F)cc1 | BRAF V600E | enzyme activity, inhibitor, ATP luminescence | 0.1 µM | inhibition | 51% |
| O=C(Nc1cnc(Oc2ccc(F)cc2)nc1)N1CCc2ncccc2[C@@H]1c1ccc(F)cc1 | BRAF V600E | cell-free assay, competition with immobilised ligand | 1 µM | remaining binding | 83% |
| CN(C)C1CCN(CC#Cc2nn(C3CCCC3)c3nc(NCc4ccccc4)ncc23)C1 (centres unmarked) | BRAF | enzyme activity, inhibitor, FRET | 0.1 µM | inhibition | -3% |
| C[S+]([O-])c1ccc(-c2nc(-c3ccncc3)c(-c3ccc(F)cc3)[nH]2)cc1 (centres unmarked) | BRAF | cell-free assay | 0.5 µM | remaining signal | 78.8% |
| Cc1nc(N2CC[C@@H](O)C2)ncc1-c1cc(C(F)(F)F)cc2[nH]ncc12 | BRAF | cell-free assay, competition with immobilised ligand | 1 µM | remaining binding | 73% |
| CC1CCCN1c1nccc(-c2cnn3ncccc23)n1 (centres unmarked) | BRAF | binding | 1 µM | remaining binding | 100% |
| O=C(Nc1cnn(-c2csc(C(=O)NC3COC3)c2)c1)Nc1c(F)cccc1Cl | BRAF | enzyme activity, inhibitor | 5 µM | remaining activity | 99.9% |
| N#CCCc1ccc2c(c1)-c1[nH]c3ccc([N+](=O)[O-])cc3c1CC(=O)N2 | BRAF | cell-free assay | 0.5 µM | remaining signal | 99.3% |
| CC(C)(C)c1nc2c(s1)c1nc(N)ncc1c1ccc(NS(=O)(=O)c3c(F)cccc3F)c(F)c12 | BRAF V600E | enzyme activity, inhibitor, radiometric | 1 µM | remaining activity | 27% |
| Cc1c(NC(=O)c2cc(C(N)=O)nc3cc(F)ccc23)c(C(F)(F)F)nn1Cc1ccc(C#N)cc1 | BRAF | cell-free assay, competition with immobilised ligand | 1 µM | remaining binding | 91% |
| O=C1NC(=O)c2cc(Nc3ccc(F)cc3)c(Nc3ccc(F)cc3)cc21 | BRAF | cell-free assay | 0.5 µM | remaining signal | 94.2% |
| COc1ccc(-c2csc(NN=C(CS(=O)(=O)c3ccccc3)c3ccc(F)cc3)n2)cc1 | BRAF V600E | enzyme activity, inhibitor, ATP luminescence | 1 µM | inhibition | 72% |
| Cc1ccc(C(=O)Nc2ccc(CN3CCN(C)CC3)c(C(F)(F)F)c2)cc1C#Cc1cnc2cccnn12 | BRAF V600E | cell-free assay | 23.5 nM | remaining signal | 4.5% |
| N[C@@H]1CCN(c2nccc(-c3cnn4ncccc34)n2)C1 | BRAF | binding | 1 µM | remaining binding | 100% |
| c1nc2c(Nc3ccc4c(c3)OCCO4)nc(Nc3ccc4c(c3)OCCO4)nc2[nH]1 | BRAF | enzyme activity, inhibitor | 10 µM | activity vs control | 92% |
